Among the data in PubChem BioAssay are GFP response vs DMSO, GFP response relative to DMSO and GFP response, % of DMSO values, retold here.

A short description of assay [1]: hit retest on RPL19A-GFP reporter strain – cell-based, S. cerevisiae, flow cytometry, cherry picks, mother/daughter gates, confirmation (AID 2270;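 active = GFP response below 50% of the DMSO control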). The settings on record: 3 h, at 10 µM, stronger effect = lower value, 100 = same GFP as DMSO wells.
Assay [2] in a line: yeast TOR pathway reporter LAP4-GFP change – cell-based, cherry picks, flow cytometry, mother/daughter gates, confirmation (AID 2271;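 active = GFP response above 150% of the DMSO control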;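 note: ratio of sample to DMSO plate mean so 100% equals DMSO level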). The conditions noted are these: S. cerevisiae LAP4-GFP strain, 3 h, at 10 µM, stronger effect = higher value, 100 means same as DMSO control. In a few lines:
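Material – Alexa Fluor 633-labelled Saccharomyces cerevisiae GFP-fusion strain, single-plex · Incubation – compound exposure 3 h at 30 °C, end-over-end rotation · Measured by – GFP by flow cytometry · Measure – median GFP fluorescence as percent of plate-mean DMSO wells · Control set – positive rapamycin (400 ng/mL), negative DMSO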
A general note: A flow cytometer gives signals particle by particle.

Assay [3] can be described thus: TOR pathway reporter MEP2-GFP, retest of hits – S. cerevisiae, flow cytometry GFP, cherry picks, confirmation (AID 2272;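 active = GFP response above 150% of the DMSO control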;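 note: ratio of well signal to plate DMSO mean so 100% equals DMSO level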). The conditions noted are these: S. cerevisiae MEP2-GFP strain, 3 h, at 10 µM, stronger effect = higher value.
A short description of assay [4]: yeast AGP1-GFP fluorescence change, single-dose – cell-based, flow cytometry, S. cerevisiae, cherry picks, confirmation (AID 2273).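 Note: median GFP channel fluorescence over the whole cell population gate.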 The conditions noted are these: S. cerevisiae AGP1-GFP strain, 3 h, at 10 µM.
Assay [5] is described as follows: TOR pathway CIT2 reporter hit retest – S. cerevisiae, GFP fusion, cherry picks, mother/daughter gates, confirmation (AID 2274). The settings on record: S. cerevisiae CIT2-GFP strain, flow cytometry, 3 h, at 10 µM, stronger effect = higher value.
Setting [6] is: measured here: daughter cell gate.
Setting [7] is: measured here: mother cell gate.
[8] abbreviates: measured here: daughter cell gate response.
The mark [9] stands for this setting: measured here: mother cell gate response.

SMILES strings stand for the structures. Activity calls are given as the source filed them.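 Rule for the calls, unless noted: active = GFP response above 150% of the DMSO level; inconclusive = fewer than 70 events counted for a yeast strain; inactive = the rest.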

Consider `Clc1ccccc1N=C1NN=C(c2cccs2)CS1`, for which the GFP response vs DMSO was 96.8% (inactive) in assay [1], 93.4% in assay [1] (setting [6]), 95.7% in assay [1] (setting [7]) and 90.5% (inactive) in assay [3]. The results for the GFP response relative to DMSO in assay [2], in assay [2] (setting [8]) and in assay [2] (setting [9]) were 108% (inactive), 106% and 113%, respectively. For the same molecule, the GFP response, % of DMSO is 98.8% (inactive) in assay [4], 90.1% (inactive) in assay [5], 88.4% in assay [5] (setting [6]) and 89.5% in assay [5] (setting [7]).
As to `CCCC(=O)Nc1ccc(NC(=O)c2cc3ccccc3o2)c(OC)c1`, the GFP response vs DMSO in assay [1] is 98.8% (inactive); in assay [1] (setting [6]), 98.4%; in assay [1] (setting [7]), 98%; in assay [3] it was 103% (inactive). For the same molecule, the GFP response relative to DMSO in assay [2] is 98.2% (inactive); in assay [2] (setting [8]), 99.1%; in assay [2] (setting [9]), 98.4%. The GFP response, % of DMSO in assay [4] is 102% (inactive); in assay [5] it was 97.3% (inactive); in assay [5] (setting [6]), 99.2%; in assay [5] (setting [7]), 87%.
Turning to `O=C(Nc1cc(Sc2ccccn2)cc([N+](=O)[O-])c1)c1ccc(Cl)cc1`, the GFP response vs DMSO was 99% (inactive) in assay [1], 99.6% in assay [1] (setting [6]), 99.2% in assay [1] (setting [7]) and 100% (inactive) in assay [3]. In addition, the GFP response relative to DMSO in assay [2] was 99.2% (inactive); in assay [2] (setting [8]), 101%; in assay [2] (setting [9]) it was 97.2%. Also, the GFP response, % of DMSO was 97.4% (inactive) in assay [4], 101% (inactive) in assay [5], 101% in assay [5] (setting [6]) and 99.7% in assay [5] (setting [7]).
For the molecule `O=C1c2ccccc2C(=O)N1OS(=O)(=O)c1ccc(F)cc1`, the GFP response vs DMSO in assay [1] was 74% (inactive); in assay [1] (setting [6]), 89.4%; in assay [1] (setting [7]), 61.9%; in assay [3], 103% (inactive). Besides, the GFP response relative to DMSO is 127% (inactive) in assay [2], 129% in assay [2] (setting [8]) and 129% in assay [2] (setting [9]). Also, the GFP response, % of DMSO is 102% (inactive) in assay [4], 121% (inactive) in assay [5], 103% in assay [5] (setting [6]) and 99.7% in assay [5] (setting [7]).
For `CSc1ccc(/C=C/C(=O)c2ccc(NC(=O)C(C)C)cc2)cc1`, the GFP response vs DMSO in assay [1] was 98.8% (inactive); in assay [1] (setting [6]), 97.5%; in assay [1] (setting [7]) it was 99.1%; in assay [3], 100% (inactive). For the same molecule, the GFP response relative to DMSO in assay [2] is 107% (inactive); in assay [2] (setting [8]), 103%; in assay [2] (setting [9]), 111%. For the same molecule, the GFP response, % of DMSO in assay [4] was 93.5% (inactive); in assay [5] it was 92.6% (inactive); in assay [5] (setting [6]), 93.2%; in assay [5] (setting [7]), 90.2%.
Regarding `CCNc1nc(-c2ccc(Cl)cc2)cs1`, the GFP response vs DMSO in assay [1] is 101% (inactive); in assay [1] (setting [6]) it was 100%; in assay [1] (setting [7]) it was 101%; in assay [3] it was 102% (inactive). The GFP response relative to DMSO in assay [2] is 93.8% (inactive); in assay [2] (setting [8]), 97.2%; in assay [2] (setting [9]), 96.2%. Also, the GFP response, % of DMSO in assay [4] was 97.8% (inactive); in assay [5], 104% (inactive); in assay [5] (setting [6]), 101%; in assay [5] (setting [7]) it was 106%.
With `N#Cc1ccccc1Cn1cc(/C=C/[N+](=O)[O-])c2ccccc21`, the GFP response vs DMSO in assay [1] was 96.3% (inactive); in assay [1] (setting [6]), 98.3%; in assay [1] (setting [7]) it was 95.1%; in assay [3] it was 98.8% (inactive). The GFP response relative to DMSO was 132% (inactive) in assay [2], 129% in assay [2] (setting [8]) and 134% in assay [2] (setting [9]). Moreover, the GFP response, % of DMSO in assay [4] is 104% (inactive); in assay [5], 97.2% (inactive); in assay [5] (setting [6]), 100%; in assay [5] (setting [7]), 91.8%.
On to `CCOc1ccc(N2C(=O)C(Cl)=C(Nc3ccccc3O)C2=O)cc1`, for which the GFP response vs DMSO in assay [1] was 97.4% (inactive); in assay [1] (setting [6]) it was 98%; in assay [1] (setting [7]) it was 98.1%; in assay [3] it was 104% (inactive). The GFP response relative to DMSO in assay [2] is 103% (inactive); in assay [2] (setting [8]), 99.3%; in assay [2] (setting [9]), 105%. Besides, the GFP response, % of DMSO in assay [4] was 96.7% (inactive); in assay [5], 97.8% (inactive); in assay [5] (setting [6]), 100%; in assay [5] (setting [7]), 95.6%.
Take `COc1ccc(/C=C/C(=O)NC(=S)NNC(=O)c2cnccn2)cc1`: the GFP response vs DMSO is 105% (inactive) in assay [1], 91.1% in assay [1] (setting [6]), 79.2% in assay [1] (setting [7]) and 140% (inactive) in assay [3]. The GFP response relative to DMSO in assay [2] was 166% (active); in assay [2] (setting [8]) it was 120%; in assay [2] (setting [9]), 162%. In addition, the GFP response, % of DMSO in assay [4] was 78.5% (inactive); in assay [5], 115% (inactive); in assay [5] (setting [6]), 99.1%; in assay [5] (setting [7]), 106%.
`Cc1ccccc1N1C(=O)c2sc3nc4c(c(=O)n3c2C1=O)CCC4`: the GFP response vs DMSO in assay [1] is 96.2% (inactive); in assay [1] (setting [6]), 94.9%; in assay [1] (setting [7]), 96.3%; in assay [3], 99% (inactive). The GFP response relative to DMSO is 107% (inactive) in assay [2], 107% in assay [2] (setting [8]) and 110% in assay [2] (setting [9]). The GFP response, % of DMSO is 102% (inactive) in assay [4], 90.1% (inactive) in assay [5], 90.2% in assay [5] (setting [6]) and 88.2% in assay [5] (setting [7]).
`Oc1ccc(Cl)cc1-c1cc(-c2ccco2)[nH]n1`: the GFP response vs DMSO in assay [1] is 103% (inactive); in assay [1] (setting [6]), 100%; in assay [1] (setting [7]), 104%; in assay [3], 109% (inactive). The GFP response relative to DMSO in assay [2] was 95% (inactive); in assay [2] (setting [8]), 94.1%; in assay [2] (setting [9]), 96.2%. Besides, the GFP response, % of DMSO in assay [4] is 88.2% (inactive); in assay [5] it was 102% (inactive); in assay [5] (setting [6]), 99.7%; in assay [5] (setting [7]), 101%.
Take `O=C(Nc1ccc(NC(=O)c2cc3ccccc3o2)cc1)c1ccc2c(c1)OCCO2`: the GFP response vs DMSO in assay [1] was 103% (inactive); in assay [1] (setting [6]), 101%; in assay [1] (setting [7]), 102%; in assay [3], 103% (inactive). In addition, the GFP response relative to DMSO in assay [2] was 97% (inactive); in assay [2] (setting [8]) it was 95.9%; in assay [2] (setting [9]), 97.3%. The GFP response, % of DMSO was 98.6% (inactive) in assay [4], 105% (inactive) in assay [5], 99.2% in assay [5] (setting [6]) and 107% in assay [5] (setting [7]).
With `NC(=O)c1ccccc1-c1nc(-c2ccccc2)no1`, the GFP response vs DMSO was 97.6% (inactive) in assay [1], 96.1% in assay [1] (setting [6]), 96.7% in assay [1] (setting [7]) and 109% (inactive) in assay [3]. The GFP response relative to DMSO in assay [2] is 101% (inactive); in assay [2] (setting [8]), 97.5%; in assay [2] (setting [9]), 102%. The GFP response, % of DMSO is 102% (inactive) in assay [4], 105% (inactive) in assay [5], 101% in assay [5] (setting [6]) and 104% in assay [5] (setting [7]).
In the case of `Cc1cccc(CSCc2ccc(C(=O)NC(C)C)o2)c1`, the GFP response vs DMSO in assay [1] is 101% (inactive); in assay [1] (setting [6]), 98.1%; in assay [1] (setting [7]), 101%; in assay [3], 96.8% (inactive). Also, the figures for the GFP response relative to DMSO in assay [2], in assay [2] (setting [8]) and in assay [2] (setting [9]) were 99.5% (inactive), 95.9% and 99.4%, respectively. Also, the GFP response, % of DMSO in assay [4] is 101% (inactive); in assay [5] it was 102% (inactive); in assay [5] (setting [6]) it was 103%; in assay [5] (setting [7]), 99.3%.
With `CC1=CC(=O)C(C(C)C)=C/C1=N/OS(=O)(=O)c1ccccc1`, the GFP response vs DMSO was 78.6% (inactive) in assay [1], 51.6% in assay [1] (setting [6]), 71.3% in assay [1] (setting [7]) and 127% (inactive) in assay [3]. Further, the GFP response relative to DMSO in assay [2] was 271% (active); in assay [2] (setting [8]), 175%; in assay [2] (setting [9]), 270%. Moreover, the GFP response, % of DMSO was 118% (inactive) in assay [4], 99.7% (inactive) in assay [5], 111% in assay [5] (setting [6]) and 83.8% in assay [5] (setting [7]).
As for `COc1ccc(OC)c(CNC(=O)CCC(=O)N2Cc3cccc(OC)c3Oc3ncccc32)c1`, the GFP response vs DMSO in assay [1] was 102% (inactive); in assay [1] (setting [6]), 100%; in assay [1] (setting [7]) it was 101%; in assay [3], 105% (inactive). Besides, the values for the GFP response relative to DMSO in assay [2], in assay [2] (setting [8]) and in assay [2] (setting [9]) were 90.6% (inactive), 94.2% and 95.2%, respectively. The GFP response, % of DMSO in assay [4] was 109% (inactive); in assay [5], 102% (inactive); in assay [5] (setting [6]), 101%; in assay [5] (setting [7]), 103%.
For `O=c1c2c(-c3cccs3)csc2ncn1/N=C/c1ccccn1`, the GFP response vs DMSO in assay [1] was 98.4% (inactive); in assay [1] (setting [6]), 95.2%; in assay [1] (setting [7]), 96.5%; in assay [3] it was 99% (inactive). The GFP response relative to DMSO was 119% (inactive) in assay [2], 112% in assay [2] (setting [8]) and 121% in assay [2] (setting [9]). Moreover, the GFP response, % of DMSO is 99.2% (inactive) in assay [4], 91.5% (inactive) in assay [5], 92% in assay [5] (setting [6]) and 89.5% in assay [5] (setting [7]).
